Source: ChEMBL document CHEMBL1287703, “Essential structural features of TNF-α lectin-like domain derived peptides for activation of amiloride-sensitive sodium current in A549 cells” (J Med Chem, 2010)
Calls of active or inactive are those of the source. No cut-off for these calls is given here. Where a SMILES comes first, the peptide text is derived from it. Bridges are numbered along the chain shown (N, C = ends).

Experiments:
Assay type in all cases: cell-based
[1] = tested on: A549; assay: Activation of amiloride-sensitive epithelial sodium channel in human A549 cells up to 480 nM at holding potential -100 to + 100 mV by whole cell patch clamp technique
In short: (§1)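 A549 cells (passages 80–90) were grown in DMEM/F12 with 10% FBS and 1% penicillin-streptomycin, then whole-cell patch-clamped at 19–22°C, 24–48 h after plating. After a 5 min equilibration, Eh was stepped from −100 to +100 mV in 20 mV steps, 1 min each. A 5 min control preceded cumulative bath peptide addition (3.5–480 nM final), with amiloride added at the end. EC50 was fitted at −100 mV.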

[2] = tested on: A549; assay: Activation of tetraethylammonium-sensitive potassium channel in human A549 cells at 120 nM at holding potential -100 mV by whole cell patch clamp technique
[3] = tested on: A549; assay: Activation of amiloride-sensitive epithelial sodium channel in human A549 cells at 120 nM at holding potential -100 to + 100 mV by whole cell patch clamp technique; in short: as §1

SMILES | Activity [1] | Activity [2] | Activity [3]
C[C@@H]1NC(=O)CNC(=O)[C@H](CCC(=O)O)NC(=O)[C@@H]2CCCN2C(=O)[C@H]([C@H](C)O)NC(=O)[C@H](CCC(=O)O)NC(=O)[C@H](CCCNC(=N)N)NC(=O)[C@H](CCC(N)=O)NC(=O)CNC(=O)CCCCCCNC(=O)[C@H](Cc2ccc(O)cc2)NC(=O)[C@H](Cc2c[nH]c3ccccc23)NC(=O)[C@@H]2CCCN2C(=O)[C@H](CCCCN)NC(=O)[C@H](C)NC(=O)[C@H](CCC(=O)O)NC1=O | inactive | – | –
C[C@@H]1NC(=O)CNC(=O)[C@H](CCC(=O)O)NC(=O)[C@@H]2CCCN2C(=O)[C@H]([C@H](C)O)NC(=O)[C@H](CCC(=O)O)NC(=O)[C@H](CCCNC(=N)N)NC(=O)[C@H](CCC(N)=O)NC(=O)CNC(=O)[C@@H](N)CSSC[C@@H](C(=O)O)NC(=O)[C@H](Cc2ccc(O)cc2)NC(=O)[C@H](Cc2c[nH]c3ccccc23)NC(=O)[C@@H]2CCCN2C(=O)[C@H](CCCCN)NC(=O)[C@H](C)NC(=O)[C@H](CCC(=O)O)NC1=O | – | 0.6% | 99.4%
C[C@@H]1NC(=O)CNC(=O)[C@H](C)NC(=O)[C@@H]2CCCN2C(=O)[C@H](C)NC(=O)[C@H](CCC(=O)O)NC(=O)[C@H](CCCNC(=N)N)NC(=O)[C@H](CCC(N)=O)NC(=O)CNC(=O)[C@@H](N)CSSC[C@@H](C(=O)O)NC(=O)[C@H](Cc2ccc(O)cc2)NC(=O)[C@H](Cc2c[nH]c3ccccc23)NC(=O)[C@@H]2CCCN2C(=O)[C@H](CCCCN)NC(=O)[C@H](C)NC(=O)[C@H](C)NC1=O (H-CGQREAPAGAAAKPWYC-OH; disulfide 1-17) | inactive | – | –
C[C@@H]1NC(=O)CNC(=O)[C@H](CCC(=O)O)NC(=O)[C@@H]2CCCN2C(=O)[C@H]([C@H](C)O)NC(=O)[C@H](CCC(=O)O)NC(=O)[C@H](CCCNC(=N)N)NC(=O)[C@H](CCC(N)=O)NC(=O)CNC(=O)CCCNC(=O)CNC(=O)[C@H](Cc2ccc(O)cc2)NC(=O)[C@H](Cc2c[nH]c3ccccc23)NC(=O)[C@@H]2CCCN2C(=O)[C@H](CCCCN)NC(=O)[C@H](C)NC(=O)[C@H](CCC(=O)O)NC1=O | inactive | – | –
C[C@@H]1NC(=O)CNC(=O)[C@H](CCC(=O)O)NC(=O)[C@@H]2CCCN2C(=O)[C@H]([C@H](C)O)NC(=O)[C@H](CCC(=O)O)NC(=O)[C@H](CCCNC(=N)N)NC(=O)[C@H](CCC(N)=O)NC(=O)[C@@H](N)CSSC[C@@H](C(=O)O)NC(=O)CNC(=O)CNC(=O)[C@H](CCCCN)NC(=O)[C@H](C)NC(=O)[C@H](CCC(=O)O)NC1=O | inactive | – | –
C[C@@H]1NC(=O)CNC(=O)[C@H](CCC(=O)O)NC(=O)[C@@H]2CCCN2C(=O)[C@H]([C@H](C)O)NC(=O)[C@H](CCC(=O)O)NC(=O)[C@H](CCCNC(=N)N)NC(=O)[C@H](CCC(N)=O)NC(=O)CNC(=O)CCCCCNC(=O)CNC(=O)[C@H](Cc2ccc(O)cc2)NC(=O)[C@H](Cc2c[nH]c3ccccc23)NC(=O)[C@@H]2CCCN2C(=O)[C@H](CCCCN)NC(=O)[C@H](C)NC(=O)[C@H](CCC(=O)O)NC1=O | inactive | – | –
